Calls of active or inactive are those of the source. The rule behind the calls is not given here.
Assays:
[1] = biological target: T1, Phospholipase A and acyltransferase 2 (Homo sapiens, UniProt Q9NWW9); assay: Inhibition of full-length C-terminal FLAG-tagged human PLAAT2 expressed in HEK293T cell lysate preincubated for 30 mins followed by MB064 addition and measured after 20 mins by SDS-PAGE based ABPP analysis; type: cell-free, HEK-293T
T1 sequence (Q9NWW9 whole entry): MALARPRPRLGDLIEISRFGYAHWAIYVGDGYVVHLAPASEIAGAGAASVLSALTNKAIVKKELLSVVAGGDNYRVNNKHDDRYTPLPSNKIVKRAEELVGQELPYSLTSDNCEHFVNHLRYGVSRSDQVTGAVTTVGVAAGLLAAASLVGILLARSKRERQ
Outline: (§1)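 Dose–response competitive ABPP on cytosol only, from HEK293T overexpressing FLAG-tagged PLAAT. Inhibitor 30 min rt, then MB064 20 min rt. PLAAT2 0.25 μg/μL with 250 nM probe; PLAAT3 0.5 μg/μL with 250 nM; PLAAT4 and PLAAT5 1 μg/μL with 500 nM. Fluorescence normalized to Coomassie. IC50 from curves, reported as pIC50 ± SEM, n = 3.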

[2] = biological target: T2, Phospholipase A and acyltransferase 3 (Homo sapiens, UniProt P53816); assay: Inhibition of full-length C-terminal FLAG-tagged human PLAAT3 expressed in HEK293T cell lysate preincubated for 30 mins followed by MB064 addition and measured after 20 mins by SDS-PAGE based ABPP analysis; type: cell-free, HEK-293T; outline: as §1
T2 sequence (P53816 whole entry): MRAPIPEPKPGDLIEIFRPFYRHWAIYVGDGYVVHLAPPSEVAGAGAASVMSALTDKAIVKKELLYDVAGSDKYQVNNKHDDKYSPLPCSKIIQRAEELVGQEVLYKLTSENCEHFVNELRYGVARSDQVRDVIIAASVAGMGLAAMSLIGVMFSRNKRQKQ

[3] = biological target: T3, Phospholipase A and acyltransferase 4 (Homo sapiens, UniProt Q9UL19); assay: Inhibition of full-length C-terminal FLAG-tagged human PLAAT4 expressed in HEK293T cell lysate preincubated for 30 mins followed by MB064 addition and measured after 20 mins by SDS-PAGE based ABPP analysis; type: cell-free, HEK-293T; outline: as §1
T3 sequence (Q9UL19 whole entry): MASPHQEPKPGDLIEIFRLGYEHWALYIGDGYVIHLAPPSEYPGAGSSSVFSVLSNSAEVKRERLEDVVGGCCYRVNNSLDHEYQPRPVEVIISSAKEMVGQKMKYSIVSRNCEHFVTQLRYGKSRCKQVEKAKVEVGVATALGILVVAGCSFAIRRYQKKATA

[4] = biological target: T4, Phospholipase A and acyltransferase 5 (Homo sapiens, UniProt Q96KN8); assay: Inhibition of full-length C-terminal FLAG-tagged human PLAAT5 expressed in HEK293T cell lysate preincubated for 30 mins followed by MB064 addition and measured after 20 mins by SDS-PAGE based ABPP analysis; type: cell-free, HEK-293T; outline: as §1
T4 sequence (Q96KN8 whole entry): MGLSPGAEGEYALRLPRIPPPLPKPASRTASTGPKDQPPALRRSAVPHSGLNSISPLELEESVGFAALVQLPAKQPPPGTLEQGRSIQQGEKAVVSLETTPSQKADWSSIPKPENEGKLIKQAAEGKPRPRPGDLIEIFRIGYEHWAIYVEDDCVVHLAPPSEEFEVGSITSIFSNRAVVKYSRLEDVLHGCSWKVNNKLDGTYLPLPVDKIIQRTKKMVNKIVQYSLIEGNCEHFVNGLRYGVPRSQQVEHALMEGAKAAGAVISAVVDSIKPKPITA

Homo sapiens [5] = organism: Homo sapiens; assay: Selectivity index, difference between pIC50 for full-length C-terminal FLAG-tagged human PLAAT5 expressed in HEK293T cell lysate to pIC50 for full-length C-terminal FLAG-tagged human PLAAT2 expressed in HEK293T cell lysate
Outline: (§2)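 Cytosol of HEK293T cells transiently transfected (PEI) with C-terminal FLAG-tagged human PLAAT, harvested at 48 or 72 h. Dose-response: pretreated with inhibitor or DMSO for 30 min at rt, then labelled with MB064 for 20 min at rt. Protein and MB064: PLAAT2 0.25 μg/μL, 250 nM; PLAAT3 0.5 μg/μL, 250 nM; PLAAT4 1 μg/μL, 500 nM; PLAAT5 1 μg/μL, 500 nM. Read by SDS-PAGE in-gel fluorescence normalized to Coomassie. Triplicate pIC50s; index is the pIC50 difference.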

Homo sapiens [6] = organism: Homo sapiens; assay: Selectivity index, difference between pIC50 for full-length C-terminal FLAG-tagged human PLAAT5 expressed in HEK293T cell lysate to pIC50 for full-length C-terminal FLAG-tagged human PLAAT3 expressed in HEK293T cell lysate; outline: as §2
Homo sapiens [7] = organism: Homo sapiens; assay: Selectivity index, difference between pIC50 for full-length C-terminal FLAG-tagged human PLAAT5 expressed in HEK293T cell lysate to pIC50 for full-length C-terminal FLAG-tagged human PLAAT4 expressed in HEK293T cell lysate; outline: as §2
[8] = biological target: T5, Phospholipase A and acyltransferase 2 (Homo sapiens) (UniProt Q9NWW9); assay: Inhibition of full-length C-terminal FLAG-tagged human PLAAT2 expressed in HEK293T cell lysate at 10 uM preincubated for 30 mins followed by MB064 addition and measured after 20 mins by SDS-PAGE based ABPP analysis; type: cell-free; settings: HEK-293T
T5 sequence (whole entry): T1 sequence (Q9NWW9 whole entry)
Outline: (§3)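 Cytosol from HEK293T cells transiently transfected (PEI) with C-terminal FLAG-tagged human PLAAT, harvested 48–72 h. Inhibitor 10 μM, 30 min rt, then MB064 probe 20 min rt. Protein/MB064: PLAAT2 0.25 μg/μL, 250 nM; PLAAT3 0.5 μg/μL, 250 nM; PLAAT4 1 μg/μL, 500 nM; PLAAT5 1 μg/μL, 500 nM. Read-out: in-gel fluorescence after SDS-PAGE, normalized to Coomassie. Triplicate.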

[9] = biological target: Phospholipase A and acyltransferase 3 (Homo sapiens) (UniProt P53816); assay: Inhibition of full-length C-terminal FLAG-tagged human PLAAT3 expressed in HEK293T cell lysate at 10 uM preincubated for 30 mins followed by MB064 addition and measured after 20 mins by SDS-PAGE based ABPP analysis; type: cell-free; settings: HEK-293T; outline: as §3
[10] = biological target: Phospholipase A and acyltransferase 4 (Homo sapiens) (UniProt Q9UL19); assay: Inhibition of full-length C-terminal FLAG-tagged human PLAAT4 expressed in HEK293T cell lysate at 10 uM preincubated for 30 mins followed by MB064 addition and measured after 20 mins by SDS-PAGE based ABPP analysis; type: cell-free; settings: HEK-293T; outline: as §3
[11] = biological target: T6, Phospholipase A and acyltransferase 5 (Homo sapiens) (UniProt Q96KN8); assay: Inhibition of full-length C-terminal FLAG-tagged human PLAAT5 expressed in HEK293T cell lysate at 10 uM preincubated for 30 mins followed by MB064 addition and measured after 20 mins by SDS-PAGE based ABPP analysis; type: cell-free; settings: HEK-293T; outline: as §3
T6 sequence (whole entry): T4 sequence (Q96KN8 whole entry)

IC50 [1] | IC50 [2] | IC50 [3] | IC50 [4] | Selectivity Index (Homo sapiens [5]) | Selectivity Index (Homo sapiens [6]) | Selectivity Index (Homo sapiens [7]) | inhibition [8] | inhibition [9] | inhibition [10] | inhibition [11] | Compound
3.98 µM | 3.98 µM | 1.26 µM | 0.126 µM | 10 to 30 | 10 to 30 | 10 to 30 |  |  |  |  | O=C(CCc1ccc(Oc2ccccc2)cc1)C(=O)NCCc1ccccc1
> 10 µM | > 10 µM | > 10 µM | > 10 µM |  |  |  | inactive | inactive | inactive | inactive | O=C(NCCc1ccccc1)C(O)CCc1ccc(Cl)cc1 (stereo not given)

Source: ChEMBL document CHEMBL4622983, “Structure-Activity Relationship Studies of α-Ketoamides as Inhibitors of the Phospholipase A and Acyltransferase Enzyme Family” (J Med Chem, 2020)
